Assay results as given in ChEMBL document CHEMBL4033611, “Chlorinated Dehydrocurvularins and Alterperylenepoxide A from Alternaria sp. AST0039, a Fungal Endophyte of Astragalus lentiginosus” (J Nat Prod, 2017).
pIC50: −log10 of the molar value. Active and inactive are the calls of the source. The calls are words filed in the database; no cut-off is given here. Peptide text beside a SMILES is read from it. * marks the point of attachment. Cbz = O=C(OCc1ccccc1)*

Assays:
PC-3M = test: Cytotoxicity against human PC3M cells after 72 hrs by resazurin/AlamarBlue dye-based fluorescence assay; format: functional, cell-based
How it was run: (§1)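 Serial dilutions of compound or DMSO vehicle added to triplicate wells in RPMI-1640 with 10% FBS, 72 h at 37 °C. Resazurin (AlamarBlue) dye then added at 1:10 dilution, 4 h more at 37 °C, fluorescence read at Ex/Em 560/590. Mean fluorescence per well compared with DMSO-treated wells as relative viable cell number; doxorubicin positive control.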

MCF7 = test: Cytotoxicity against human MCF7 cells after 72 hrs by resazurin/AlamarBlue dye-based fluorescence assay; format: functional, cell-based; details: MCF7, 72 h; how it was run: as §1
SF-268 = test: Cytotoxicity against human SF268 cells after 72 hrs by resazurin/AlamarBlue dye-based fluorescence assay; format: functional, cell-based; details: SF-268, 72 h; how it was run: as §1
MDA-MB-231 = test: Cytotoxicity against human MDA-MB-231 cells after 72 hrs by resazurin/AlamarBlue dye-based fluorescence assay; format: functional, cell-based; details: MDA-MB-231, 72 h; how it was run: as §1
NCI-H460 = test: Cytotoxicity against human NCI-H460 cells after 72 hrs by resazurin/AlamarBlue dye-based fluorescence assay; format: functional, cell-based; details: NCI-H460, 72 h; how it was run: as §1
Fibroblast [1] = test: Induction of heat-shock response in mouse fibroblasts harboring reporter construct encoding enhanced green fluorescent protein at 5 uM after overnight incubation by fluorescence assay; format: functional, cell-based
How it was run: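 Stably transfected reporter fibroblasts (EGFP driven by a minimal consensus heat-shock element) were seeded at 20 000 cells/well and left to attach overnight. Serial 2-fold dilutions of compound were added in triplicate, with DMSO vehicle (≤0.1%) as the negative control. After overnight incubation the cells were rinsed and read in PBS at Ex 485/Em 525 nm. Mean fluorescence ± SD was expressed relative to DMSO.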

[2] = target: Transitional endoplasmic reticulum ATPase (Homo sapiens) (UniProt P55072); test: Inhibition of p97 in human MDA-MB-231 cells assessed as UPR activation by measuring increase in CHOP protein levels up to 20 uM after 8 hrs by Western blot analysis; format: cell-based
How it was run: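 MDA-MB-231 cells were treated for 8 h in DMEM with 10% FBS, then harvested in SDS sample buffer, sonicated and cleared. Lysates were run on 4–20% SDS-PAGE and transferred to nitrocellulose. Blots were blocked in 5% milk and probed for CHOP, XBP1s and ATF4 (1:1000), with β-actin as loading control. Detection was by chemiluminescence. DMSO served as negative control, with CB-5083 (1.0 μM) and MG132 (5.0 μM) as comparators.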

Homo sapiens [3] = species on record: Homo sapiens; test: Inhibition of proteasome in human MDA-MB-231 cells assessed as increase in CHOP protein levels at 5 uM after 8 hrs by Western blot analysis; format: cell-based
How it was run: (§2)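 Cells treated for 8 h in DMEM with 10% FBS, with DMSO negative control, CB-5083 (1.0 μM) positive control and MG132 (5.0 μM) comparator. Lysed by sonication in SDS sample buffer and run on 4–20% SDS-PAGE. Immunoblotted with anti-XBP1s, ATF4, CHOP (1:1000) and β-actin loading control, then HRP secondaries (1:3000) and chemiluminescence.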

Homo sapiens [4] = species on record: Homo sapiens; test: Inhibition of proteasome in human MDA-MB-231 cells assessed as UPR activation by measuring increase in ATF4 protein levels up to 20 uM after 8 hrs by Western blot analysis; format: cell-based; how it was run: as §2
Fibroblast [5] = test: Induction of heat-shock response in mouse fibroblasts harboring reporter construct encoding enhanced green fluorescent protein at 1.25 to 5 uM after overnight incubation by fluorescence assay; format: functional, cell-based
How it was run: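 Reporter fibroblasts carry EGFP driven by a minimal consensus heat-shock element. Seeded at 20 000 cells/well and attached overnight. Serial 2-fold dilutions added in triplicate, with DMSO (≤0.1%) as negative control and monocillin I as positive control. Incubated overnight, rinsed with PBS, fluorescence read at 485/525 nm. Reported as mean ± SD of triplicates, also as a percentage of the DMSO control; three independent experiments.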

Homo sapiens [6] = species on record: Homo sapiens; test: Inhibition of proteasome in human MDA-MB-231 cells assessed as increase in CHOP protein levels up to 20 uM after 8 hrs by Western blot analysis; format: cell-based; how it was run: as §2
Homo sapiens [7] = species on record: Homo sapiens; test: Inhibition of proteasome in human MDA-MB-231 cells assessed as increase in XBP1 protein levels up to 20 uM after 8 hrs by Western blot analysis; format: cell-based; how it was run: as §2

Sequence of Transitional endoplasmic reticulum ATPase (Homo sapiens) (P55072 2-806 limits assumed): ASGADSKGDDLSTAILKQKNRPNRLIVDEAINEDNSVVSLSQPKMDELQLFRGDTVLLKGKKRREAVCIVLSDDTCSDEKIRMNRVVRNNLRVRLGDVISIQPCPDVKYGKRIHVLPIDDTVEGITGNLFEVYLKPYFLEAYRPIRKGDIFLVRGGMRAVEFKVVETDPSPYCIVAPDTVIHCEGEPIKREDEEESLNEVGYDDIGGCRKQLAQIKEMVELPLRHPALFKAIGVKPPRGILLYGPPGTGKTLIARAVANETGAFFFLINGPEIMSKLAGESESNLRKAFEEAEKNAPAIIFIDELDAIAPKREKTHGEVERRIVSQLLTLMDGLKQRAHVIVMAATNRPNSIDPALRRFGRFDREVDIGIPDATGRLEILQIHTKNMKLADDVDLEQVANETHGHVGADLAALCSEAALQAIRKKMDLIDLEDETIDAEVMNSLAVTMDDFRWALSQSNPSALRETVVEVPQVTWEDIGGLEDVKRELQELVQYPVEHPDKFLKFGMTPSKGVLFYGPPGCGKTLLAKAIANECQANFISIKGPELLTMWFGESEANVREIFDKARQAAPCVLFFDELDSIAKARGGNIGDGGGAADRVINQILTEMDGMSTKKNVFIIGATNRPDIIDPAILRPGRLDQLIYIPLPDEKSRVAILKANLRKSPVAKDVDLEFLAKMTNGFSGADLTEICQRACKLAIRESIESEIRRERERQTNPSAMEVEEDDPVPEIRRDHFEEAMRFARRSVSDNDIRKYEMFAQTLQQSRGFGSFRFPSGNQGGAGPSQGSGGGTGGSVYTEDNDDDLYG

SMILES | pIC50 (PC-3M) | pIC50 (SF-268) | pIC50 (MDA-MB-231) | pIC50 (NCI-H460) | Activity (Fibroblast [1]) | other results
C[C@H]1CCC/C=C/C(=O)c2c(cc(O)c(Cl)c2O)CC(=O)O1 | 5.77 | 5.85 | 5.53 | 5.84 | Active | pIC50 (MCF7): 5.70
C[C@H]1CCC/C=C/C(=O)c2c(O)c(Cl)c(O)c(Cl)c2CC(=O)O1 | – | – | – | – | Active | inhibition [2]: Active
CC(C)C[C@@H](C=O)NC(=O)[C@H](CC(C)C)NC(=O)[C@H](CC(C)C)NC(=O)OCc1ccccc1 (Cbz-Leu-Leu-Leu-aldehyde) | – | – | – | – | – | inhibition (Homo sapiens [3]): Active
C[C@H]1CCC/C=C/C(=O)c2c(O)cc(O)cc2CC(=O)O1 [DEHYDROCURVULARIN] | 5.35 | 5.33 | < 5.30 | 5.45 | – | inhibition (Homo sapiens [4]): Active; Activity (Fibroblast [5]): Active; inhibition (Homo sapiens [6]): Active; inhibition (Homo sapiens [7]): Active
COc1cccc2c1C(=O)c1c(O)c3c(c(O)c1C2=O)C[C@@](O)(C(=O)CO)C[C@@H]3O[C@H]1C[C@H](N)[C@H](O)[C@H](C)O1 [DOXORUBICIN] | 6.62 | – | – | – | – | –
